Holding throughout (type): functional
In experiment [1] the test system is Pseudomonas aeruginosa. Put plainly: Antibacterial activity against Pseudomonas aeruginosa at 50 ug/ml after 24 to 48 hrs by cup-plate method. The note with it: read-out: IZ. Summed up:
(§1)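 Sterile nutrient agar cooled to […] and seeded with 18-24 h sub-cultures, then poured at about 45-50 mL per dish. Wells cut with a 6 mm sterile cork borer and filled with 0.1 mL of each of two test dilutions. Plates incubated inverted at 37 °C for 24–48 h; inhibition zone diameters measured in mm. Streptomycin and procaine penicillin served as standards.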

Experiment [2] deals with Escherichia coli. The experiment can be described thus: Antibacterial activity against Escherichia coli at 100 ug/ml after 24 to 48 hrs by cup-plate method. The note with it: read-out: IZ. The essentials: as §1
Experiment [3] deals with Mus musculus. Put plainly: Analgesic activity in albino mouse assessed as paw licking latency at 100 mg/kg after 4 hrs by Eddy's hot plate method. The essentials: (§2)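 Albino mice of either sex, fasted 24 h, 6 per group. Compounds given at 100 mg/kg; control group received 2% acacia suspension, standard group pentazocine 35 mg/kg. Hot plate held at 55 ± 1 °C. Reaction time is the time to lick a hind paw or leap off the plate, recorded at 0, 30, 60, 120 and 240 min after dosing.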
(Thermal pain tests record how soon the animal reacts.)

Experiment [4] deals with Bacillus subtilis. The experiment can be described thus: Antibacterial activity against Bacillus subtilis at 50 ug/ml after 24 to 48 hrs by cup-plate method. Conditions: read-out: IZ. Summed up:
as §1

Experiment [5] relates to Mus musculus. The experiment can be described thus: Analgesic activity in albino mouse assessed as paw licking latency at 100 mg/kg after 1 hr by Eddy's hot plate method. The essentials: as §2
Experiment [6] concerns Staphylococcus aureus. The experiment can be described thus: Antibacterial activity against Staphylococcus aureus at 50 ug/ml after 24 to 48 hrs by cup-plate method. Conditions: read-out: IZ. The essentials: as §1
Experiment [7] concerns Escherichia coli. The experiment can be described thus: Antibacterial activity against Escherichia coli at 50 ug/ml after 24 to 48 hrs by cup-plate method. The note with it: read-out: IZ. The essentials: as §1
For experiment [8], the system named is Staphylococcus aureus. The experiment can be described thus: Antibacterial activity against Staphylococcus aureus at 100 ug/ml after 24 to 48 hrs by cup-plate method. The note with it: read-out: IZ. The essentials: as §1
For experiment [9], the system named is Pseudomonas aeruginosa. The experiment can be described thus: Antibacterial activity against Pseudomonas aeruginosa at 100 ug/ml after 24 to 48 hrs by cup-plate method. Conditions: read-out: IZ. The essentials:
as §1

Experiment [10] concerns Bacillus subtilis. The experiment can be described thus: Antibacterial activity against Bacillus subtilis at 100 ug/ml after 24 to 48 hrs by cup-plate method. Conditions: read-out: IZ. The essentials:
as §1

The test system of experiment [11] is Mus musculus. The experiment can be described thus: Analgesic activity in albino mouse assessed as paw licking latency at 100 mg/kg after 0.5 hrs by Eddy's hot plate method. The essentials: as §2
Experiment [12] deals with Mus musculus. Put plainly: Analgesic activity in albino mouse assessed as paw licking latency at 100 mg/kg after 2 hrs by Eddy's hot plate method. The essentials:
as §2

Molecules are shown by their SMILES.

Consider `COc1ccccc1-c1cccc(-c2n[nH]c(=S)o2)c1`, for which the zone of inhibition at 50 µg/mL in experiment [1] came to 11 mm; in experiment [4], 10 mm; in experiment [6], 11 mm; in experiment [7] it was 12 mm. The zone of inhibition at 100 µg/mL in experiment [2] turned out to be 18 mm; in [8], 18 mm; in experiment [9], 18 mm; in [10] it was 21 mm. Besides, the Time in experiment [3] worked out at 6.28 s; in experiment [5], 5.84 s; in [11], 4.94 s; in experiment [12] it was 7.61 s.

As for `Fc1ccccc1-c1cccc(-c2n[nH]c(=S)o2)c1`, the zone of inhibition at 50 µg/mL was found to be 18 mm in experiment [1], 12 mm in [4], 15 mm in experiment [6] and 15 mm in [7]. The zone of inhibition at 100 µg/mL in experiment [2] worked out at 19 mm; in [8] it was 20 mm; in [9] it was 21 mm; in experiment [10], 19 mm. In addition, the Time in [3] is listed as 5.04 s; in [5], 5.24 s; in [11], 4.99 s; in [12] it was 5.38 s.

With `S=c1[nH]nc(-c2cccc(-c3cccc(Cl)c3)c2)o1`, the zone of inhibition at 50 µg/mL is 9 mm in experiment [1], 13 mm in experiment [4], 10 mm in experiment [6] and 11 mm in experiment [7]. In addition, the zone of inhibition at 100 µg/mL came out at 16 mm in experiment [2], 11 mm in [8], 14 mm in experiment [9] and 9 mm in experiment [10]. Besides, the Time in experiment [3] is reported as 5.08 s; in [5] it was 4.84 s; in experiment [11], 4.71 s; in experiment [12], 5.01 s.

For `COc1ccc(F)cc1-c1cccc(-c2n[nH]c(=S)o2)c1`, the zone of inhibition at 50 µg/mL is 14 mm in [1], 12 mm in experiment [4], 12 mm in experiment [6] and 8 mm in experiment [7]. In addition, the zone of inhibition at 100 µg/mL in experiment [2] was 20 mm; in experiment [8], 17 mm; in experiment [9] it was 19 mm; in [10] it was 19 mm. The Time is given as 6.35 s in experiment [3], 5.74 s in experiment [5], 5.22 s in [11] and 8.41 s in experiment [12].

For `COC(=O)CCCSc1nnc(-c2cccc(-c3cc(F)ccc3OC)c2)o1`, the zone of inhibition at 50 µg/mL in experiment [1] was 13 mm; in experiment [4] it was 13 mm; in [6] it was 10 mm; in experiment [7], 15 mm. For the same molecule, the zone of inhibition at 100 µg/mL in experiment [2] is 18 mm; in [8], 16 mm; in [9] it was 19 mm; in experiment [10] it was 18 mm. Further, the Time in [3] came to 6.01 s; in experiment [5], 5.11 s; in experiment [11], 4.75 s; in experiment [12], 6.01 s.

In the case of `COC(=O)CCCSc1nnc(-c2cccc(-c3ccccc3OC)c2)o1`, the zone of inhibition at 50 µg/mL amounted to 18 mm in experiment [1], 11 mm in [4], 9 mm in experiment [6] and 7 mm in [7]. The zone of inhibition at 100 µg/mL in [2] stood at 16 mm; in [8] it was 14 mm; in [9], 21 mm; in experiment [10], 15 mm. Moreover, the Time in experiment [3] worked out at 6.21 s; in experiment [5] it was 5.21 s; in [11], 5.01 s; in [12] it was 6.58 s.

Take `COC(=O)CCCSc1nnc(-c2cccc(-c3ccccc3F)c2)o1`: the zone of inhibition at 50 µg/mL in [1] was 13 mm; in [4], 9 mm; in [6] it was 15 mm; in [7], 9 mm. The zone of inhibition at 100 µg/mL in [2] amounted to 16 mm; in [8], 17 mm; in experiment [9], 21 mm; in experiment [10] it was 16 mm. Further, the Time is given as 4.49 s in experiment [3], 4.62 s in experiment [5], 4.53 s in experiment [11] and 4.84 s in experiment [12].

`COC(=O)CCCSc1nnc(-c2cccc(-c3cccc(Cl)c3)c2)o1`: the zone of inhibition at 50 µg/mL in [1] worked out at 6 mm; in experiment [4], 11 mm; in experiment [6], 10 mm; in experiment [7], 18 mm. Also, the zone of inhibition at 100 µg/mL is 19 mm in [2], 16 mm in [8], 18 mm in experiment [9] and 18 mm in [10]. The Time in experiment [3] was 5.59 s; in experiment [5], 5.36 s; in [11] it was 4.96 s; in experiment [12], 6.58 s.

Consider `COc1ccc(F)cc1-c1cccc(-c2nnc(SCCCCF)o2)c1`, for which the zone of inhibition at 50 µg/mL came to 7 mm in experiment [1], 10 mm in experiment [4], 12 mm in experiment [6] and 12 mm in experiment [7]. In addition, the zone of inhibition at 100 µg/mL in experiment [2] is 19 mm; in [8], 15 mm; in [9], 15 mm; in experiment [10], 17 mm. The Time in experiment [3] stood at 4.55 s; in experiment [5], 4.48 s; in experiment [11] it was 4.35 s; in experiment [12], 4.72 s.

For `COc1ccccc1-c1cccc(-c2nnc(SCCCCF)o2)c1`, the zone of inhibition at 50 µg/mL was 6 mm in experiment [1], 15 mm in [4], 15 mm in experiment [6] and 12 mm in [7]. For the same molecule, the zone of inhibition at 100 µg/mL was 16 mm in [2], 21 mm in experiment [8], 15 mm in experiment [9] and 20 mm in [10]. Moreover, the Time in experiment [3] worked out at 6.01 s; in [5], 5.01 s; in experiment [11], 4.9 s; in experiment [12], 6.17 s.

Regarding `FCCCCSc1nnc(-c2cccc(-c3ccccc3F)c2)o1`, the zone of inhibition at 50 µg/mL in experiment [1] turned out to be 17 mm; in [4], 20 mm; in experiment [6] it was 13 mm; in [7], 13 mm. In addition, the zone of inhibition at 100 µg/mL in experiment [2] was 19 mm; in experiment [8] it was 20 mm; in experiment [9], 18 mm; in experiment [10] it was 22 mm. The Time was 4.47 s in experiment [3], 4.69 s in [5], 4.62 s in [11] and 4.87 s in [12].
